Reference: article PMC7945681 (Journal of materials chemistry. B, 2020)

How the values were obtained:
VCAM1^+ BMECs = format: cell-based, human; conditions: for co-localization of the cis isomer with anti-VCAM1 antibody: VCAM1^+ BMECs, confocal microscopy
human VCAM1 = experiment: SPR measurement of peptide-VCAM1 binding; conditions: for ∣ΔΔGB∣: ∣ΔGB,trans – ΔGB,cis∣ from SPR values
Method in brief: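 Peptide-functionalised gold sensor chips, with three sensors per ligand and ligand density measured by variable angle spectroscopic ellipsometry. Chip-bound peptide was conditioned to cis or trans isomer, then exposed to human VCAM1 at 0.01–1 mg mL−1 in PBS. KD was determined for each isomer.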

cycloAZOB[G-VHAKQHRN-K*]-K(Biotin) (sidechain bridge or staple)
co-localization of the cis isomer with anti-VCAM1 antibody (VCAM1^+ BMECs): co-localization with anti-VCAM1 antibodies in cis configuration

cycloAZOB[G-VHNKQHRP-K*] (sidechain bridge or staple)
∣ΔΔGB∣ (human VCAM1): 1.84

cycloAZOB[G-VHAKQHRN-K*] (sidechain bridge or staple)
KD,trans/KD,cis (human VCAM1; affinity shift between trans and cis isomers, SPR): ~ 130
∣ΔΔGB∣ (human VCAM1): 2.93
binding to BMECs in trans configuration (VCAM1^+ BMECs; BMEC labelling, fluorescence microscopy): negligible binding
co-localization of the cis isomer with anti-VCAM1 antibody (VCAM1^+ BMECs): clear co-localization

cycloAZOB[G-VHPKQHRP-K*] (sidechain bridge or staple)
∣ΔΔGB∣ (human VCAM1): 1.52

cycloAZOB[G-VHPKQHRS-K*] (sidechain bridge or staple)
∣ΔΔGB∣ (human VCAM1): 2.52
